Source: ChEMBL document CHEMBL3244187, “Structure--activity relationships in cephalosporins prepared from penicillins. 2. Analogues of cephalexin substituted in the 3-methyl group” (J Med Chem, 1977)
Converted amounts (≈) assume the structure as drawn. The source made the active and inactive calls. The calls are words filed in the database; no cut-off is given here.

Tests used:
Klebsiella aerogenes = experiment: Antibacterial activity against Klebsiella aerogenes after 18 hrs by serial dilution method; assay type: functional
In short: (§1)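 MICs by serial dilution on nutrient agar. Inoculum 0.001 mL of undiluted overnight broth culture. Plates incubated at 37 °C for 18 h before reading.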

[1] = Drug level in mouse blood at 50 mg/kg, po after 10 mins by microbiological assay; assay type: ADME, organism-based; parameters: dose 50 mg/kg, route oral; settings: read-out: Drug uptake
In short: (§2)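 Mice given a single 50 mg/kg dose by the route in the line. Groups of five killed at each time point and blood taken from the cut axilla, heparinized and stored at 4 °C. Blood assayed the same day by large-plate microbiological assay with Sarcina lutea NCTC 8340, overnight at 30 °C. Standards made in mouse blood, with pH 7.2 phosphate-buffered saline as diluent.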

[2] = Drug level in mouse blood at 50 mg/kg, po after 20 mins by microbiological assay; assay type: ADME, organism-based; parameters: dose 50 mg/kg, route oral; settings: read-out: Drug uptake; in short: as §2
[3] = Drug level in mouse blood at 50 mg/kg, po after 30 mins by microbiological assay; assay type: ADME, organism-based; parameters: dose 50 mg/kg, route oral; settings: read-out: Drug uptake; in short: as §2
[4] = Drug level in mouse blood at 50 mg/kg, po after 1 hr by microbiological assay; assay type: ADME, organism-based; parameters: dose 50 mg/kg, route oral; settings: read-out: Drug uptake; in short: as §2
[5] = Drug level in mouse blood at 50 mg/kg, po after 2 hrs by microbiological assay; assay type: ADME, organism-based; parameters: dose 50 mg/kg, route oral; settings: read-out: Drug uptake; in short: as §2
[6] = Drug level in mouse blood at 50 mg/kg, po after 4 hrs by microbiological assay; assay type: ADME, organism-based; parameters: dose 50 mg/kg, route oral; settings: read-out: Drug uptake; in short: as §2
[7] = Drug level in mouse blood at 50 mg/kg, sc after 10 mins by microbiological assay; assay type: ADME, organism-based; parameters: dose 50 mg/kg, route subcutaneous; settings: read-out: Drug uptake; in short: as §2
[8] = Drug level in mouse blood at 50 mg/kg, sc after 20 mins by microbiological assay; assay type: ADME, organism-based; parameters: dose 50 mg/kg, route subcutaneous; settings: read-out: Drug uptake; in short: as §2
[9] = Drug level in mouse blood at 50 mg/kg, sc after 30 mins by microbiological assay; assay type: ADME, organism-based; parameters: dose 50 mg/kg, route subcutaneous; settings: read-out: Drug uptake; in short: as §2
[10] = Drug level in mouse blood at 50 mg/kg, sc after 1 hr by microbiological assay; assay type: ADME, organism-based; parameters: dose 50 mg/kg, route subcutaneous; settings: read-out: Drug uptake; in short: as §2
[11] = Drug level in mouse blood at 50 mg/kg, sc after 2 hrs by microbiological assay; assay type: ADME, organism-based; parameters: dose 50 mg/kg, route subcutaneous; settings: read-out: Drug uptake; in short: as §2
[12] = Drug level in mouse blood at 50 mg/kg, sc after 4 hrs by microbiological assay; assay type: ADME, organism-based; parameters: dose 50 mg/kg, route subcutaneous; settings: read-out: Drug uptake; in short: as §2
[13] = Drug level in mouse blood at 50 mg/kg, iv after 10 mins by microbiological assay; assay type: ADME, organism-based; parameters: dose 50 mg/kg, route intravenous; settings: read-out: Drug uptake; in short: as §2
[14] = Drug level in mouse blood at 50 mg/kg, iv after 20 mins by microbiological assay; assay type: ADME, organism-based; parameters: dose 50 mg/kg, route intravenous; settings: read-out: Drug uptake; in short: as §2
[15] = Drug level in mouse blood at 50 mg/kg, iv after 30 mins by microbiological assay; assay type: ADME, organism-based; parameters: dose 50 mg/kg, route intravenous; settings: read-out: Drug uptake; in short: as §2
[16] = Drug level in mouse blood at 50 mg/kg, iv after 1 hr by microbiological assay; assay type: ADME, organism-based; parameters: dose 50 mg/kg, route intravenous; settings: read-out: Drug uptake; in short: as §2
[17] = Drug level in mouse blood at 50 mg/kg, iv after 2 hrs by microbiological assay; assay type: ADME, organism-based; parameters: dose 50 mg/kg, route intravenous; settings: read-out: Drug uptake; in short: as §2
[18] = Drug level in mouse blood at 50 mg/kg, iv after 4 hrs by microbiological assay; assay type: ADME, organism-based; parameters: dose 50 mg/kg, route intravenous; settings: read-out: Drug uptake; in short: as §2
Staphylococcus aureus [19] = experiment: Antibacterial activity against Staphylococcus aureus Smith infected in sc dosed mouse administered 1 hr post infection; assay type: functional
In short: (§3)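 Infected mice were treated subcutaneously or orally. Protection is expressed as CD50 in mg/kg, as the total dose given.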

Staphylococcus aureus [20] = experiment: Antibacterial activity against Staphylococcus aureus Smith infected in sc dosed mouse administered 1 hr and 5 hrs post infection; assay type: functional; in short: as §3
Escherichia coli [21] = experiment: Antibacterial activity against Escherichia coli 8 infected in sc dosed mouse administered 1 hr post infection; assay type: functional; in short: as §3
Escherichia coli [22] = experiment: Antibacterial activity against Escherichia coli 8 infected in sc dosed mouse administered 1 hr and 5 hrs post infection; assay type: functional; in short: as §3
Proteus mirabilis [23] = experiment: Antibacterial activity against Proteus mirabilis 13 infected in sc dosed mouse administered 1 hr post infection; assay type: functional; in short: as §3
Proteus mirabilis [24] = experiment: Antibacterial activity against Proteus mirabilis 13 infected in sc dosed mouse administered 1 hr and 5 hrs post infection; assay type: functional; in short: as §3
Staphylococcus aureus [25] = experiment: Antibacterial activity against Staphylococcus aureus Smith infected in po dosed mouse administered 1 hr post infection; assay type: functional; in short: as §3
Staphylococcus aureus [26] = experiment: Antibacterial activity against Staphylococcus aureus Smith infected in po dosed mouse administered 1 hr and 5 hrs post infection; assay type: functional; in short: as §3
Escherichia coli [27] = experiment: Antibacterial activity against Escherichia coli 8 infected in po dosed mouse administered 1 hr post infection; assay type: functional; in short: as §3
Escherichia coli [28] = experiment: Antibacterial activity against Escherichia coli 8 infected in po dosed mouse administered 1 hr and 5 hrs post infection; assay type: functional; in short: as §3
[29] = Drug metabolism in mouse assessed as metabolite level in urine by Sarcina lutea antibacterial assay; assay type: ADME
In short: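 Urine from dosed mice run on paper strip chromatography in butanol-ethanol-water (4:1:5). Active zones located on agar plates seeded with Sarcina lutea.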

Pseudomonas aeruginosa = experiment: Antibacterial activity against cephalosporin-resistant Pseudomonas aeruginosa after 18 hrs by serial dilution method; assay type: functional, organism-based
In short: (§4)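 MICs by serial dilution on nutrient agar. Inoculum 0.001 mL of undiluted overnight broth culture. Plates incubated 18 h at 37 °C before reading. The S. aureus Russell strain produces β-lactamase and resists benzylpenicillin.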

Morganella morganii = experiment: Antibacterial activity against cephalosporin-resistant Proteus morganii after 18 hrs by serial dilution method; assay type: functional, organism-based; in short: as §4
Enterobacter cloacae = experiment: Antibacterial activity against cephalosporin-resistant Enterobacter cloacae after 18 hrs by serial dilution method; assay type: functional, organism-based; in short: as §4
Staphylococcus aureus [30] = experiment: Antibacterial activity against beta-lactamase producing benzylpenicillin-resistant Staphylococcus aureus Russell after 18 hrs by serial dilution method; assay type: functional; in short: as §4
Escherichia coli [31] = experiment: Antibacterial activity against Escherichia coli after 18 hrs by serial dilution method; assay type: functional; in short: as §1
Salmonella typhi = experiment: Antibacterial activity against Salmonella typhi after 18 hrs by serial dilution method; assay type: functional, Salmonella enterica subsp. enterica serovar Typhi; settings: Salmonella enterica; in short: as §4
Shigella sonnei = experiment: Antibacterial activity against Shigella sonnei after 18 hrs by serial dilution method; assay type: functional; in short: as §1
Proteus mirabilis [32] = experiment: Antibacterial activity against Proteus mirabilis after 18 hrs by serial dilution method; assay type: functional; in short: as §1
[33] = Drug level in mouse blood at 50 mg/kg, po after 15 mins by microbiological assay
Staphylococcus aureus [34] = experiment: Antibacterial activity against Staphylococcus aureus Oxford after 18 hrs by serial dilution method; assay type: functional; in short: as §1

Row | SMILES | MIC (Klebsiella aerogenes) | concentration at 0.5 h [3] | concentration at 1 h [4] | concentration at 2 h [5] | concentration at 4 h [6] | concentration at 10 min [7] | concentration at 20 min [8] | concentration at 0.5 h [9] | concentration at 1 h [10] | concentration at 2 h [11] | concentration at 4 h [12] | CD50 (Staphylococcus aureus [19]) | CD50 (Staphylococcus aureus [20]) | CD50 (Escherichia coli [21]) | CD50 (Escherichia coli [22]) | CD50 (Proteus mirabilis [23]) | CD50 (Proteus mirabilis [24]) | CD50 (Staphylococcus aureus [25]) | CD50 (Staphylococcus aureus [26]) | CD50 (Escherichia coli [27]) | further results
1 | N[C@@H](C(=O)N[C@@H]1C(=O)N2C(C(=O)O)=C(Cc3ccc(C(=O)O)cc3)CS[C@H]12)c1ccccc1 | 2.5 µg/mL (≈ 5.35 µM) | 1600 ng/mL | 2400 ng/mL | 2300 ng/mL | 1900 ng/mL | 75.2 µg/mL | 87.4 µg/mL | 68800 ng/mL | 48000 ng/mL | 22000 ng/mL | 9300 ng/mL | 1.25 mg/kg | 1.8 mg/kg | 130 mg/kg | 60 mg/kg | 14 mg/kg | 19 mg/kg | 17 mg/kg | 28 mg/kg | >1000 mg/kg | concentration at 10 min [1]: < 1000 ng/mL; concentration at 20 min [2]: < 1000 ng/mL; concentration at 10 min [13]: 70.3 µg/mL; concentration at 20 min [14]: 48200 ng/mL; concentration at 0.5 h [15]: 39200 ng/mL; concentration at 1 h [16]: 25400 ng/mL; concentration at 2 h [17]: 4500 ng/mL; concentration at 4 h [18]: 2400 ng/mL; CD50 (Escherichia coli [28]): 2000 mg/kg; Drug metabolism [29]: metabolite_detected; Activity (Pseudomonas aeruginosa): inactive; Activity (Morganella morganii): inactive; Activity (Enterobacter cloacae): inactive
2 | CC1=C(C(=O)O)N2C(=O)[C@@H](NC(=O)[C@H](N)c3ccccc3)[C@H]2SC1 [CEPHALEXIN ANHYDROUS] | 5 µg/mL (≈ 14.4 µM) | 21700 ng/mL | 8300 ng/mL | 2500 ng/mL | 560 ng/mL | 27 µg/mL | 20.5 µg/mL | 13300 ng/mL | 3000 ng/mL | 420 ng/mL | < 150 ng/mL | 0.46 mg/kg | 1 mg/kg | 7.4 mg/kg | 17 mg/kg | 64 mg/kg | 84 mg/kg | 0.25 mg/kg | 0.38 mg/kg | 8.5 mg/kg | MIC (Staphylococcus aureus [30]): 5 µg/mL (≈ 14.4 µM); MIC (Escherichia coli [31]): 12.5 µg/mL (≈ 36 µM); MIC (Salmonella typhi): 5 µg/mL (≈ 14.4 µM); MIC (Shigella sonnei): 5 µg/mL (≈ 14.4 µM); MIC (Proteus mirabilis [32]): 12.5 µg/mL (≈ 36 µM); concentration at 0.25 h [33]: 23900 ng/mL; CD50 (Escherichia coli [28]): 17 mg/kg; MIC (Staphylococcus aureus [34]): 1.25 µg/mL (≈ 3.6 µM)
